Results: article PMC7223318 (Drug Delivery and Translational Research, 2020)
No end group written: not given here.

Tested on: ARPE-19 cells
Experiment: Cellular uptake of FITC-labelled peptides, confocal microscopy
Type: in vitro ADME, human
Conditions: 1 h, 37 °C, confocal microscopy (Fig. 2)
Method in brief: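 ARPE-19 cells (DMEM/F-12 GlutaMAX, 10% FBS, 1% AA) were seeded at 2 × 10^5 cells/ml in chamber slides and grown two nights. FITC-labelled peptides were applied for 1 h at 37 °C, 5% CO2, in culture medium or in hypoxic HAIR solution (K-gluconate/Na-gluconate/NMDG-based, bicarbonate). Cells were then PBS-washed, fixed in 4% formaldehyde, DAPI-counterstained and imaged by confocal microscopy.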

Sequence: KQIEIKKFK [Gap19]
- cellular uptake in hypoxic ARPE-19 cells (HAIR solution (hypoxia), FITC-labelled Gap19 100 μM or XG19 5 μM): undetectable
- cellular uptake in normal ARPE-19 cells (normal culture medium, FITC-labelled Gap19 100 μM): undetectable
